Source: PubChem BioAssay (several laboratories)
TLR9-MyD88 block – inhibitors of TLR9-MyD88 association in cells, primary screen, cell-based, CHO, BLA complementation, fluorescence. inhibition, % at 4.98 µM. CCF4 FRET ratio. 0.21% of 340,000 active. Toll-like receptor 9 (Homo sapiens) + Myeloid differentiation primary response protein …;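 active = inhibition above the mean over all tested compounds plus 3 SD, cut at about 21% in these data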;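 note: 0% = DMSO only wells and 100% = clavulanate BLA inhibitor control wells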
bCat nuc transl – modulators of beta-catenin nuclear translocation, primary screen, imaging, HeLa cells, immunofluorescence, high-content. 0.3% of 190,000 active. nuclear translocation activity, % at 5 µM. AID 1665, 2009;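 active = nuclear translocation activity above 50% at 5 µM, with a well cell count of 50 or more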;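 note: per-cell ratio of nuclear to cytoplasmic median beta-catenin stain intensity; plate controls were DMSO negative control for no effect and GSK-3 inhibitor IX positive control for full effect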
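Test system: human HeLa cells, endogenous beta-catenin. Times: 24 h compound exposure, 37°C. Measured by: beta-catenin immunofluorescence imaging with DAPI.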
TLR4-MyD88 BLA – inhibitors of TLR4-MyD88 association in cells, primary screen, cell-based, HeLa CL3-4, BLA complementation, FRET ratio; Toll-like receptor 4 (Homo sapiens) + Myeloid differentiation primary response protein …; HeLa CL3-4 TLR4/MyD88 BLA complementation; inhibition, % at 8.4 µM; 0.18% of 200,000 active; in the data active = inhibition above about 25%;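 note: 0% = vehicle and 100% = reference inhibitor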
NOD2-RIPK2 inh – NOD2-RIPK2 binding disruptors in cells, primary screen, fluorescence, CHO cells, BLA complementation | Receptor-interacting serine/threonine-protein kinase 2 (Homo sapiens), O43353 | AID 624267, 2012 | inhibition, % at 4.98 µM | 0.38% of 360,000 active | CCF4 ratio; in the data active = inhibition above about 21%;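 note: 0% = vehicle only and 100% = reference blocker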
Target sequence (O43353 whole entry, looked up): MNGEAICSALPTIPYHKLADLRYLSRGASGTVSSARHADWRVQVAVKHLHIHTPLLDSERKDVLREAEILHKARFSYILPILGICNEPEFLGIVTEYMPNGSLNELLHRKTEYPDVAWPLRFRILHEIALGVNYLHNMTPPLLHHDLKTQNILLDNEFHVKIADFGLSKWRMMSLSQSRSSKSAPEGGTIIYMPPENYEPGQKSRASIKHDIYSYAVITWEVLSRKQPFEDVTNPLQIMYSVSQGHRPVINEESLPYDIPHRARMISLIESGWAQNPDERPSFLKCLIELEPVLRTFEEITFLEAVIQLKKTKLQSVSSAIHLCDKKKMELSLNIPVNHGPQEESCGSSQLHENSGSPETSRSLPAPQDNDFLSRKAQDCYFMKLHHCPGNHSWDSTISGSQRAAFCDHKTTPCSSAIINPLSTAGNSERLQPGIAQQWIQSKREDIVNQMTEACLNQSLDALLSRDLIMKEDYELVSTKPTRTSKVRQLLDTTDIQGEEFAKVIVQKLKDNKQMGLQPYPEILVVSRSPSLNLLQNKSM
Hsp70 act – Hsp70 transcriptional activators, primary screen, cell-based, HeLa, Hsp70 promoter luciferase, luminescence, 10 µM; HeLa Hsp70 promoter luciferase reporter; scaled: vehicle 0, proteasome-inhibitor control 100%; activation, % at 10 µM; 0.04% of 200,000 active; AID 1203, 2008;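 active = activation above the mean across all tested compounds plus 3 SD, cutoff set per campaign, cut at about 5.5% in these data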;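 note: 100% = MG132 at 30 µM as the positive control and 0% = DMSO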
MT stabilizer – microtubule stabilizers in HeLa cells, primary screen, imaging, high-content imaging. % tubulin-high responders, % at 10 µM. HeLa tubulin immunostaining HCS, 24 h; share of cells brighter than vehicle mean+2SD. AID 2205, 2009. 0.83% of 200,000 active;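 active = plate Z-score above 3 for both tubulin-high and condensed-nucleus cell shares, with cell loss under 80%, at 10 µM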;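 note: anti alpha tubulin signal scored within the nucleus-defined area of each cell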
NOD2-RIPK2 conf – NOD2-RIPK2 binding disruptors, retest, confirmation, fluorescence, CHO cells, BLA complementation, triplicate; shares compounds with NOD2-RIPK2 inh; AID 624370, 2012; 70% of 1,200 active; CCF4 FRET; inhibition, % at 4.98 µM;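 active = mean inhibition across replicates above a set limit taken from the earlier primary screen, cut at about 21% in these data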;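 note: 0% = DMSO-only wells and the high end = clavulanate BLA-blocked wells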
BLA counter – hits BLA reporter in NOD2-RIPK2 inhibitor counterscreen. 57% of 1,200 active. AID 624371. shares compounds with NOD2-RIPK2 inh. inhibition, % at 4.98 µM. CHO BLA reporter, CCF4 FRET ratio;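 active = mean inhibition above the low-control mean inhibition plus three low-control SD, cut at about 11% in these data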;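 note: 0% = DMSO only wells and 100% = clavulanate high control wells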
The depositor's hits bear a star; x = no result shown. An excerpt weighted towards active compounds, which were near 1% of everything screened.

SMILES | TLR9-MyD88 block | bCat nuc transl | TLR4-MyD88 BLA | NOD2-RIPK2 inh | Hsp70 act | MT stabilizer | NOD2-RIPK2 conf | BLA counter
N#CC1=C(N)Oc2cc(N)ccc2C1c1ccccc1Cl (stereo unspecified) | -4 | x | x | 28* | x | x | -2 | -1
Cc1ccccc1CN(C)CCS(=O)(=O)c1cc(Cl)ccc1Cl | -8 | x | x | 28* | x | x | -2 | -4
COc1cc(NC(=O)c2ccc(C(C)(C)C)cc2)c(OC)cc1NC(=O)CN1CCCCC1 | -4 | 1 | -4 | 10 | 0 | 2 | x | x
O=C(Cn1ncc(Cl)c(Cl)c1=O)NC(=O)NC1CCCCC1 | 6 | x | x | 28* | x | x | 47* | 8
CC(C)NS(=O)(=O)c1ccc(OCC(=O)N2CCN(c3ccccc3)CC2)cc1 | 2 | 1 | 7 | 68* | 0 | 3 | -6 | -3
CCOC(=O)N=S(N)(=O)c1ccccc1 (stereo unspecified) | -2 | -1 | 11 | -12 | 0 | 6 | x | x
O=C1CSC(c2nn(-c3ccccc3)cc2-c2cc3ccccc3oc2=O)N1Cc1ccco1 (stereo unspecified) | 4 | 4 | 3 | -6 | 0 | 8 | x | x
O=C(C1CCC1)N1CCN(c2ccc(Cl)cc2)CC1 | -2 | x | x | -3 | x | x | x | x
Cc1ccc(CNC(=O)C2CCC(CNS(=O)(=O)c3cccs3)CC2)cc1 (stereo unspecified) | 2 | x | x | 2 | x | x | x | x
Cc1cccc(C)c1NC(=O)C(c1ccc(C(F)(F)F)cc1)n1c(=O)c(-c2cc3ccccc3[nH]2)nc2ccccc21 (stereo unspecified) | x | x | x | 47* | x | x | 45* | 69*
O=C1/C(=C/c2ccccc2)CN(C(=O)CCN2CCOCC2)C/C1=C\c1ccccc1 | 7 | x | x | 27* | x | x | 31* | 2
O=C(Nc1ccc(Cl)c(S(=O)(=O)N2CCOCC2)c1)c1ccncc1 | 8 | x | x | -6 | x | x | x | x
O=C(COc1cc2oc(=O)c3c(c2cc1Cl)CCC3)NCC(O)c1ccccc1 (stereo unspecified) | -8 | x | x | 1 | x | x | x | x
O=c1oc2ccccc2cc1-c1nc(-c2cccs2)cs1 | 20 | x | 17 | 32* | 0 | 1 | 43* | 51*
O=C(/C=C/c1ccco1)NC(=S)Nc1cc(-c2nc3ccccc3s2)ccc1Cl | 2 | 0 | -22 | -2 | 0 | 3 | x | x
Cc1cc(C(=O)CN2C(=O)c3cccc(N)c3C2=O)c(C)n1Cc1cccs1 | 20 | -6 | 22 | 24* | 0 | 2 | 29* | 42*
O=C1C(=C(c2ccccc2)N2CCOCC2)Cc2ccccc21 | 15 | x | x | 84* | x | x | 85* | 6
O=C1/C(=C/c2ccccc2)Nc2ccccc21 | -8 | 0 | 12 | 2 | 0 | 2 | x | x
CC(C)c1ccc(C(=O)N2CCCCC2c2cc(C(=O)NCc3cccnc3)no2)cc1 (stereo unspecified) | x | x | x | -10 | x | x | x | x
COc1ccc(NC(=O)C(c2cc3ccccc3o2)n2c(=O)c(-c3cc4ccccc4[nH]3)nc3ccccc32)cc1 (stereo unspecified) | x | x | x | 51* | x | x | 46* | 68*
CCCS(=O)(=O)NC(=O)C1(C)CCCN(C(=O)c2cc(OC)ccc2Br)C1 (stereo unspecified) | x | x | x | -2 | x | x | x | x
O=[N+]([O-])c1ccc(S(=O)(=O)c2ccccc2)nc1 | 3 | x | x | 78* | x | x | 54* | 13*
Cc1nc(NCc2ccco2)[nH]c(=O)c1CCC(C)C | 2 | x | -1 | 2 | 0 | 3 | x | x
CC1CN(C(=O)CNC(=O)COc2ccccc2)CC(C)O1 (stereo unspecified) | 4 | x | x | 2 | x | x | x | x
O=C(NCc1cccnc1)/C(=C\c1ccc(-c2ccc(Br)cc2)o1)S(=O)(=O)c1ccccc1 | -6 | 3 | 9 | 33* | 1 | 47* | 30* | -1
SMILES | TLR9-MyD88 block | bCat nuc transl | TLR4-MyD88 BLA | NOD2-RIPK2 inh | Hsp70 act | MT stabilizer | NOD2-RIPK2 conf | BLA counter
C=CCOc1cccc(C(=O)/C=C2/C(=O)Nc3ccccc32)c1 | 9 | x | x | 41* | x | x | 39* | 4
CO/N=C/CC(=O)c1ccc([N+](=O)[O-])c(CS(=O)(=O)c2ccc(Cl)cc2)c1 | -7 | x | x | -2 | x | x | x | x
COC(=O)CCNC(=O)c1ccc2nc(Cc3ccc(OC)c(OC)c3)oc2c1 | 9 | x | x | 22* | x | x | -3 | 0
O=C(N/N=C/c1ccccc1F)c1cc2c(ccc3ccccc32)o1 | -8 | x | x | -12 | x | x | x | x
COc1cc(N2C(=O)C=CC2=O)c(OC)cc1Cl | 17 | 0 | x | 51* | x | x | 80* | 23*
O=C(NCc1cccnc1)/C(=C/c1ccc(-c2ccc(Cl)cc2)o1)S(=O)(=O)c1ccccc1 | 8 | x | 0 | 41* | 3 | 63 | 36* | -3
NNC(=O)c1[nH]c2ccc(Br)cc2c1-c1ccccc1 | 4 | -1 | x | 1 | x | x | x | x
COc1ccc(NC(=O)C(c2ccc(C#N)cc2)n2c(=O)c(-c3cc4ccccc4[nH]3)nc3ccccc32)cc1 (stereo unspecified) | x | x | x | 56* | x | x | 54* | 72*
Clc1ccccc1-c1nnc2sc(-c3ccncc3)nn12 | -17 | 4 | 4 | -3 | 0 | 3 | x | x
CCOC(=O)c1ccc(-c2ccc3ncnc(NCc4csc(C)n4)c3c2)o1 | x | x | x | 3 | x | x | x | x
COc1ccc(/C(C)=N/NC(=O)CNC(=O)C(c2ccccc2)c2ccccc2)c(OC)c1 | 2 | x | x | -3 | x | x | x | x
CC1=CC(=O)C(C(C)C)=C/C1=N/OS(=O)(=O)c1ccccc1 | 6 | 1 | x | 59* | x | x | 37* | 0
O=c1c2ccc(F)cc2sn1-c1ccccc1 | 14 | x | x | 36* | x | x | 46* | 8
CCCCCNC(=O)C(c1ccc(OC)cc1)n1c(=O)c(-c2cc3ccccc3[nH]2)nc2ccccc21 (stereo unspecified) | x | x | x | 44* | x | x | 39* | 62*
COC(=O)c1cc2c(cc1NC(=O)CSCCc1ccccn1)OCO2 | -3 | 1 | -6 | 25* | 0 | 4 | 4 | -1
COc1cc(-c2noc(C)c2C(=O)NCCCN2CCOCC2)cc(OC)c1OC | -5 | x | x | -4 | x | x | x | x
O=C1C(=C(I)I)c2ccccc2-c2ccccc21 | 14 | x | x | 68* | x | x | 84* | 7
C#CCn1cc(/C=C2\NC(=O)NC2=O)c2ccccc21 | 4 | x | x | 1 | x | x | x | x
